ChEMBL document CHEMBL1122698, “Selective delivery of cytotoxic compounds to cells by the LDL pathway” (1984)

Assays:
Format in all cases: functional
Homo sapiens [1] = species on record: Homo sapiens; assay: The compound was tested for the toxicity of +Me-r-LDL,measured by its ability to inhibit the growth of normal human fibroblasts or chinese hamster ovary (CHO) cells, at concentration 80 ug/mL
Outline: (§1)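 SV-40-transformed human fibroblasts (SV-589) were seeded at 20 000/well and left 4 h. They were then exposed to compound-reconstituted LDL or reconstituted methylated LDL (Me-r-LDL, not recognised by LDL receptors). Doses are given as LDL protein concentration. On day 3 the wells were PBS-washed to remove dead cells, and adherent cells were fixed with 15% formalin for 15 min and stained with crystal violet. Growth was scored visually, with untreated controls scored 4.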

Homo sapiens [2] = species on record: Homo sapiens; assay: The compound was tested for the toxicity of +r-LDL,measured by its ability to inhibit the growth of normal human fibroblasts or chinese hamster ovary (CHO) cells, at concentration 80 ug/mL; outline: as §1
Homo sapiens [3] = species on record: Homo sapiens; assay: The compound was tested for the toxicity of normal +r-LDL, measured by its ability to inhibit the growth of normal human fibroblasts or chinese hamster ovary (CHO) cells, at concentration 0.5 ug/mL
Outline: (§2)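 Compound reconstituted into LDL (r-LDL) and added to cells; concentration given as LDL protein, roughly equal to compound concentration. Cells plated 20 000/well, left 4 h, then r-LDL added. On day 3, wells washed with PBS to remove dead cells; adherent cells fixed in 15% formalin 15 min, crystal violet stained, scored visually on a 0–6 growth scale (untreated control = 6).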

[4] = The compound was tested for the toxicity of mutant+r-LDL, measured by its ability to inhibit the growth of normal human fibroblasts or chinese hamster ovary (CHO) cells, at concentration 0.5 ug/mL; outline: as §2
Homo sapiens [5] = species on record: Homo sapiens; assay: (§3) The compound was tested for the toxicity of normal +r-LDL, measured by its ability to inhibit the growth of normal human fibroblasts or chinese hamster ovary (CHO) cells, at concentration 10 ug/mL; outline: as §2
[6] = The compound was tested for the toxicity of mutant+r-LDL, measured by its ability to inhibit the growth of normal human fibroblasts or chinese hamster ovary (CHO) cells, at concentration 10 ug/mL; outline: as §2
Homo sapiens [7] = species on record: Homo sapiens; assay: The compound was tested for the toxicity of normal +r-LDL, measured by its ability to inhibit the growth of normal human fibroblasts or chinese hamster ovary (CHO) cells, at concentration 80 ug/mL
Outline: (§4)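 Normal human fibroblasts were seeded at 20 000/well and held 4 h before addition of compound-reconstituted LDL (r-LDL) or methylated r-LDL. Comparison cells with few LDL receptors were receptor-negative homozygous FH fibroblasts or V-79 CHO cells. Doses are given as LDL protein concentration. On day 3 the cells were PBS-washed, fixed with 15% formalin for 15 min and stained with crystal violet. Growth was scored visually from 0 to 6, with untreated controls at 6.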

Homo sapiens [8] = species on record: Homo sapiens; assay: as §3; outline: as §4; remark: listed apart in the source
Homo sapiens [9] = species on record: Homo sapiens; assay: The compound was tested for the toxicity of normal +r-LDL, measured by its ability to inhibit the growth of normal human fibroblasts or chinese hamster ovary (CHO) cells, at concentration 20 ug/mL; outline: as §4
[10] = The compound was tested for the toxicity of mutant+r-LDL, measured by its ability to inhibit the growth of normal human fibroblasts or chinese hamster ovary (CHO) cells, at concentration 20 ug/mL; outline: as §4
Homo sapiens [11] = species on record: Homo sapiens; assay: The compound was tested for the toxicity of normal+r-LDL, measured by its ability to inhibit the growth of normal human fibroblasts or chinese hamster ovary (CHO) cells, at concentration 10 ug/mL; outline: as §4
Homo sapiens [12] = species on record: Homo sapiens; assay: The compound was tested for the toxicity of normal+r-LDL, measured by its ability to inhibit the growth of normal human fibroblasts or chinese hamster ovary (CHO) cells, at concentration 2 ug/mL; outline: as §4
[13] = The compound was tested for the toxicity of mutant+r-LDL, measured by its ability to inhibit the growth of normal human fibroblasts or chinese hamster ovary (CHO) cells, at concentration 2 ug/mL; outline: as §4

For `CCCCCCCC/C=C\CCCCCCCCC(=O)O[C@H]1CC[C@@]2(C)C(=CC[C@H]3[C@@H]4CC[C@H](C(C)CCCOC(=O)CCCc5ccc(N(CCCl)CCCl)cc5)C4CC[C@@H]32)C1` (stereo partly drawn), the Growth of cells (Homo sapiens [1]) was 4 and the Growth of cells (Homo sapiens [2]) was 4.

For `CCCCCCCC/C=C\CCCCCCCCC(=O)O[C@H]1CC[C@@]2(C)C(=CC[C@H]3[C@@H]4CC[C@H](C(C)C(=O)N5CCOC(CCCCCCCCCCCC)C5)C4CC[C@@H]32)C1` (stereo partly drawn), the Growth of cells (Homo sapiens [3]) was 6 and the Growth of cells [4] was 6.

Compound `CCCCCCCC/C=C\CCCCCCCCC(=O)O[C@H]1CC[C@@]2(C)C(=CC[C@H]3[C@@H]4CC[C@H](C(C)COC(=O)N5CCOC(CCCCCCCCCCCC)C5)C4CC[C@@H]32)C1` (stereo partly drawn) has a Growth of cells (Homo sapiens [5]) of 6 and a Growth of cells [6] of 6.

In the case of `CCCCCCCC/C=C\CCCCCCCCC(=O)O[C@H]1CC[C@@]2(C)C(=CC[C@H]3[C@@H]4CC[C@H](C(C)COC(=O)CCCc5ccc(N(CCCl)CCCl)cc5)C4CC[C@@H]32)C1` (stereo partly drawn), the Growth of cells (Homo sapiens [1]) is reported as 4, the Growth of cells (Homo sapiens [2]) is reported as 4 and the Growth of cells (Homo sapiens [7]) is reported as 6.

`CCCCCCCC/C=C\CCCCCCCCC(=O)O[C@H]1CC[C@@]2(C)C(=CC[C@H]3[C@@H]4CC[C@H](C(C)COC(=O)N(CCCl)CCCl)C4CC[C@@H]32)C1` (stereo partly drawn) showed a Growth of cells (Homo sapiens [8]) of 0 and a Growth of cells [6] of 6.

With `CCCCCCCC/C=C\CCCCCCCCNC(=O)C(C)[C@H]1CC[C@@H]2C1CC[C@H]1[C@H]2CC=C2C[C@@H](OC(=O)CCCCCCCC/C=C\CCCCCCCC)CC[C@@]21C` (stereo partly drawn) the Growth of cells (Homo sapiens [9]) was 6 and the Growth of cells [10] was 6.

Compound `CCCCCCCC/C=C\CCCCCCCCC(=O)O[C@H]1CC[C@@]2(C)C(=CC[C@H]3[C@@H]4CC[C@H](C(C)COC(=O)NCCCCCCCCCCCC)C4CC[C@@H]32)C1` (stereo partly drawn) has a Growth of cells (Homo sapiens [5]) of 6 and a Growth of cells [6] of 6.

For `CCCCCCCC/C=C\CCCCCCCCN1CC(C)OC(C)C1` (stereo not drawn), the Growth of cells (Homo sapiens [3]) was 0 and the Growth of cells [4] was 0.

Compound `CC(C)CCCC(C)C1CCC2C3CC=C4CC(OC(=O)Cc5ccc(N(CCCl)CCCl)cc5)CCC4(C)C3CCC12C` (stereo not drawn) has a Growth of cells (Homo sapiens [9]) of 6 and a Growth of cells [10] of 6.

Work on `CC1=C(/C=C/C(C)=C/C=C/C(C)=C\CN2CCOCC2)C(C)(C)CCC1` yielded a Growth of cells (Homo sapiens [3]) of 0 and a Growth of cells [4] of 0.

Compound `CCCCCCCC/C=C\CCCCCCCCOC(=O)N(CCCCCCCCCCCC)CC(F)(F)F` has a Growth of cells (Homo sapiens [8]) of 6 and a Growth of cells [6] of 6.

In the case of `CCCCCCCC/C=C\CCCCCCCCN1CCOCC1`, the Growth of cells (Homo sapiens [3]) is reported as 0 and the Growth of cells [4] is reported as 1.

In the case of `CCCCCCCC/C=C\CCCCCCCCOC(=O)N(CCCCCCCCCCCC)CC(F)F`, the Growth of cells (Homo sapiens [5]) is reported as 6 and the Growth of cells [6] is reported as 6.

`CCCCCCCC/C=C\CCCCCCCCOC(=O)N1CCOC(CCCCCCCCCCCC)C1` (stereo not drawn) gave a Growth of cells (Homo sapiens [5]) of 6 and a Growth of cells [6] of 6.

In the case of `CCCCCCCC/C=C\CCCCCCCCOC(=O)N(CCCl)CCCl`, the Growth of cells (Homo sapiens [11]) is reported as 0, the Growth of cells (Homo sapiens [12]) is reported as 2 and the Growth of cells [6] is reported as 0. The Growth of cells [13] was 5.
